Test results: publication PMC3891043 (Canadian journal of chemistry, 2011)

Legend:
[1] = Photolysis quantum yields; assay type: physicochemical
Method in brief: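 Caged compound (1–9 mmol/L) plus internal standard (caffeine or 4-acetamidophenol) in water, buffer or solvent, in a quartz tube. Irradiated in a Rayonet carousel (two 15 W, 3000 Å Hg lamps), with ferrioxalate actinometry. Aliquots taken every 30 s up to 5 min, diluted and run on C18 LC-MS (water/methanol gradient with ammonium formate/formic acid), three injections each. Quantitation used calibration curves; Φ = concentration change / photons absorbed. 1H NMR in D2O confirmed products.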

[2] = Stern-Volmer quenching with sorbate; assay type: physicochemical; conditions: unbuffered 18 MΩ Ultrapure H2O; from KSV with kq assumed kdiff ~ 7.2 × 10^9 s^−1
Method in brief: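 pHP GABA (0.001–0.01 mol/L) was diluted with potassium sorbate quencher (0–0.1 mol/L) and photolysed under the quantum-yield conditions (Rayonet, 3000 Å, LC-MS quantitation of GABA release). KSV came from Φ0/Φ vs [Q]. Triplet lifetime was obtained from KSV, taking kq as the diffusion rate in water.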

[3] = 300 nm, pH 5.0, ammonium acetate (0.01 mol/L), buffered CH3CN–H2O
[4] = unbuffered 18 MΩ Ultrapure H2O, conversion <2%

Φapp, quantum yield for the appearance of GABA [1, 3]: 0.14
Φapp, quantum yield for the appearance of rearranged acid [1, 3]: 0.14
Φdis, quantum yield for the disappearance of pHP GABA [1, 3]: 0.15
Φapp, quantum yield for the appearance of GABA [1, 4]: 0.15
Φapp, quantum yield for the appearance of rearranged acid [1, 4]: 0.15
Φdis, quantum yield for the disappearance of pHP GABA [1, 4]: 0.16
SMILES: NCCCC(=O)OCC(=O)c1ccc(O)c(F)c1.O=C(O)C(F)(F)F [Compound 16, 4-(2-(3-Fluoro-4-hydroxyphenyl)-2-oxoethoxy)-4-oxobutan-1-aminium-2,2,2-trifluoroacetate]
τ^3, triplet lifetime [2]: 3.23 10^−9s
